From ChEMBL document CHEMBL2146441, “2,6-Disubstituted imidazo[2,1-b][1,3,4]thiadiazoles: search for anticancer agents” (2012)

How the values were obtained:
Type in all cases: functional
SNB-75 = assay: Cytotoxicity against human SNB75 cells assessed as cell growth at 10^-7 M after 48 hrs by SRB assay; conditions: SNB-75, 48 h, read-out: Activity
[1] = Cytotoxicity against human […] cells assessed as cell growth at 10^-8 M after 48 hrs by SRB assay; conditions: 48 h, read-out: Activity
NCI-H522 = assay: Cytotoxicity against human NCI-H522 cells assessed as cell growth at 10^-7 M after 48 hrs by SRB assay; conditions: NCI-H522, 48 h, read-out: Activity
SN12C = assay: Growth inhibition of human SN12C cells after 48 hrs by SRB assay; conditions: for CC50: read-out: LC50 (the source's name)
How it was run: (§1)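 Adherent NCI-60 lines grown in RPMI 1640 with 5% FBS, seeded at 5000–40,000 cells/well, and preincubated 24 h at 37 °C, 5% CO2. Compound, stocked in DMSO, given either once at 10^-5 M or at five 10-fold dilutions for 48 h. Cells fixed with cold TCA (final 10%), stained with 0.4% SRB, and read at 515 nm. GI50 taken as 50% reduction in net protein increase versus time-zero and control plates.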

IGROV-1 [2] = assay: Cytotoxicity against human IGROV1 cells assessed as cell growth at 10^-6 M after 48 hrs by SRB assay; conditions: IGROV-1, 48 h, read-out: Activity
How it was run: (§2)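 NCI-60 five-dose screen. Cells were grown in RPMI 1640 with 5% FBS and seeded at 5000–40,000 cells/well according to doubling time. They were pre-incubated 24 h at 37 °C in 5% CO₂, and time-zero (Tz) plates were TCA-fixed at drug addition. Five 10-fold dilutions of DMSO stock were applied for 48 h. Read-out was SRB staining, 515 nm absorbance, with percent growth calculated versus Tz and untreated control.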

UO-31 = assay: Cytotoxicity against human UO31 cells assessed as cell growth at 10^-5 M after 48 hrs by SRB assay; conditions: UO-31, 48 h, read-out: Activity
UACC-257 = assay: Cytotoxicity against human UACC257 cells assessed as cell growth at 10^-6 M after 48 hrs by SRB assay; conditions: UACC-257, 48 h, read-out: Activity
HOP-92 = assay: Cytotoxicity against human HOP92 cells assessed as cell growth at 10^-6 M after 48 hrs by SRB assay; conditions: HOP-92, 48 h, read-out: Activity
IGROV-1 [3] = assay: Cytotoxicity against human IGROV1 cells assessed as cell growth at 10^-7 M after 48 hrs by SRB assay; conditions: IGROV-1, 48 h, read-out: Activity
HCC 2998 = assay: Cytotoxicity against human HCC2998 cells assessed as cell growth at 10^-4 M after 48 hrs by SRB assay; conditions: HCC 2998, 48 h, read-out: Activity
How it was run: (§3)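 NCI-60 screen: lines kept in RPMI 1640 with 5% FBS, seeded at 5000–40,000 cells/well by doubling time, preincubated 24 h at 37 °C in 5% CO2. Time-zero plates TCA-fixed at drug addition. DMSO stocks diluted in medium, 48 h exposure. Fixation in cold TCA (final 10% adherent, 16% suspension), 0.4% SRB stain, solubilised in 10 mM Tris base, A515. Percent growth computed against control and time-zero.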

HT-29 = assay: Cytotoxicity against human HT-29 cells assessed as cell growth at 10^-6 M after 48 hrs by SRB assay; conditions: HT-29, 48 h, read-out: Activity; how it was run: as §2
CCRF-CEM = assay: Cytotoxicity against human CCRF-CEM cells assessed as cell growth at 10^-7 M after 48 hrs by SRB assay; conditions: read-out: Activity; how it was run: as §3
[4] = Growth inhibition of human MDA-MB-81 cells after 48 hrs by SRB assay
HOP-62 = assay: Cytotoxicity against human HOP62 cells assessed as cell growth at 10^-8 M after 48 hrs by SRB assay; conditions: HOP-62, 48 h, read-out: Activity; how it was run: as §2
SK-OV-3 = assay: Growth inhibition of human SKOV3 cells after 48 hrs by SRB assay; conditions: SK-OV-3, 48 h; for CC50: read-out: LC50 (the source's name); how it was run: as §1
BT-549 = assay: Cytotoxicity against human BT549 cells assessed as cell growth at 10^-6 M after 48 hrs by SRB assay; conditions: BT-549, 48 h, read-out: Activity; how it was run: as §3
PC-3 = assay: Growth inhibition of human PC3 cells after 48 hrs by SRB assay; conditions: PC-3, 48 h; for CC50: read-out: LC50 (the source's name); how it was run: as §1
SNB-19 = assay: Cytotoxicity against human SNB19 cells assessed as cell growth at 10^-6 M after 48 hrs by SRB assay; conditions: SNB-19, 48 h, read-out: Activity
EKVX = assay: Cytotoxicity against human EKVX cells assessed as cell growth at 10^-6 M after 48 hrs by SRB assay; conditions: read-out: Activity; how it was run: as §3
SK-MEL-5 [5] = assay: Growth inhibition of human SK-MEL-5 cells at 10^-6 M after 48 hrs by SRB assay; set-up: scale not given: the % may be the effect or the level left
SK-MEL-5 [6] = assay: Growth inhibition of human SK-MEL-5 cells at 10^-5 M after 48 hrs by SRB assay; set-up: scale not given: the % may be the effect or the level left
NCI-H23 [7] = assay: Growth inhibition of human NCI-H23 cells at 10^-6 M after 48 hrs by SRB assay; set-up: scale not given: the % may be the effect or the level left
SK-MEL-5 [8] = assay: Growth inhibition of human SK-MEL-5 cells after 48 hrs by SRB assay; conditions: SK-MEL-5, 48 h, read-out: LC50 (the source's name); how it was run: as §1
SK-MEL-5 [9] = assay: Growth inhibition of human SK-MEL-5 cells at 10^-7 M after 48 hrs by SRB assay; set-up: scale not given: the % may be the effect or the level left
NCI-H23 [10] = assay: Growth inhibition of human NCI-H23 cells after 48 hrs by SRB assay; conditions: NCI-H23, 48 h; how it was run: as §1
[11] = Cytotoxicity against human NCI-ADR-RES cells assessed as cell growth at 10^-4 M after 48 hrs by SRB assay; conditions: read-out: Activity
A549 = assay: Cytotoxicity against human A549 cells assessed as cell growth at 10^-4 M after 48 hrs by SRB assay; conditions: A549, 48 h, read-out: Activity
SK-MEL-5 [12] = assay: Growth inhibition of human SK-MEL-5 cells at 10^-4 M after 48 hrs by SRB assay; set-up: scale not given: the % may be the effect or the level left
NCI-H23 [13] = assay: Growth inhibition of human NCI-H23 cells at 10^-4 M after 48 hrs by SRB assay; set-up: scale not given: the % may be the effect or the level left
NCI-H23 [14] = assay: Growth inhibition of human NCI-H23 cells at 10^-5 M after 48 hrs by SRB assay; set-up: scale not given: the % may be the effect or the level left
NCI-H23 [15] = assay: Growth inhibition of human NCI-H23 cells at 10^-8 M after 48 hrs by SRB assay; set-up: scale not given: the % may be the effect or the level left
SK-MEL-5 [16] = assay: Growth inhibition of human SK-MEL-5 cells at 10^-8 M after 48 hrs by SRB assay; set-up: scale not given: the % may be the effect or the level left
NCI-H23 [17] = assay: Growth inhibition of human NCI-H23 cells at 10^-7 M after 48 hrs by SRB assay; set-up: scale not given: the % may be the effect or the level left

Structure (SMILES) | growth at 0.1 µM (SNB-75) | growth at 0.01 µM [1] | growth at 0.1 µM (NCI-H522) | GI50 (SN12C) | TGI (SN12C) | CC50 (SN12C) | growth at 1 µM (IGROV-1 [2]) | growth at 1 µM (UACC-257) | growth at 0.1 µM (IGROV-1 [3]) | growth at 100 µM (HCC 2998) | growth at 1 µM (HT-29) | growth at 0.1 µM (CCRF-CEM) | GI50 [4] | growth at 0.01 µM (HOP-62) | GI50 (SK-OV-3) | TGI (SK-OV-3) | CC50 (SK-OV-3) | growth at 1 µM (BT-549) | GI50 (PC-3) | TGI (PC-3) | other results
COc1ccc(-c2nn3cc(-c4ccc(O)cc4O)nc3s2)cc1 | 68% | 100% | 84% | 2.58 µM | > 100 µM | > 100 µM | 72% | 83% | 94% | -3% | 86% | 92% | 1.37 µM | 95% | 1.7 µM | 3.62 µM | 7.72 µM | 73% | 1.95 µM | > 100 µM | growth at 10 µM (UO-31): -46%; growth at 1 µM (HOP-92): 25%; CC50 (PC-3): > 100 µM; growth at 1 µM (SNB-19): 85%; growth at 1 µM (EKVX): 65%
COc1ccc(-c2nn3cc(-c4cccc(N)c4)nc3s2)cc1 | 74% | 96% | 83% | 4.18 µM | > 100 µM | > 100 µM | 72% | 107% | 93% | 6% | 88% | 89% | 1.58 µM | 97% | 2.72 µM | 10.8 µM | 54.9 µM | 87% | 1.2 µM | 20.8 µM | Activity (SK-MEL-5 [5]): 75%; Activity (SK-MEL-5 [6]): 1%; Activity (NCI-H23 [7]): 84%; CC50 (SK-MEL-5 [8]): 3.32 µM; Activity (SK-MEL-5 [9]): 91%; GI50 (NCI-H23 [10]): 4.9 µM; TGI (NCI-H23 [10]): > 100 µM; CC50 (NCI-H23 [10]; read-out: LC50 (the source's name)): > 100 µM; growth at 100 µM [11]: -11%; growth at 100 µM (A549): -46%; Activity (SK-MEL-5 [12]): -96%; CC50 (PC-3): > 100 µM; Activity (NCI-H23 [13]): 2%; Activity (NCI-H23 [14]): 35%; Activity (NCI-H23 [15]): 92%; growth at 1 µM (SNB-19): 81%; Activity (SK-MEL-5 [16]): 91%; Activity (NCI-H23 [17]): 89%; growth at 1 µM (EKVX): 50%
